ChEMBL document CHEMBL4673376 (Bioorg Med Chem Lett, 2021)

What was measured:
[1] = Inhibition of rat intestinal isomaltase; type: tissue-based, Intestine
In short: (§1)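 Enzyme preparations came from small intestine tissue (rat or human, as the line states). Inhibition is reported as IC50.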

[2] = Inhibition of rat intestinal sucrase; type: tissue-based, Intestine; in short: as §1
[3] = Inhibition of rat intestinal maltase; type: tissue-based, Intestine; in short: as §1
Maltase-glucoamylase [4] = molecular target: T1, Maltase-glucoamylase (Homo sapiens, UniProt O43451); assay: Inhibition of human intestinal maltase; type: tissue-based, Intestine; in short: as §1
Maltase-glucoamylase [5] = molecular target: T1, Maltase-glucoamylase; assay: Inhibition of recombinant human maltase-glucoamylase using p-nitrophenyl-alpha-D-glucopyranoside as substrate incubated for 35 mins by microtiter plate reader analysis
[6] = Inhibition of rat intestinal maltase using maltose as substrate incubated for 30 mins and immediately heated for 2 mins by glucose oxidase method; type: tissue-based, Intestine; in short: as §1
[7] = Inhibition of rat intestinal isomaltase using isomaltose as substrate incubated for 30 mins and immediately heated for 2 mins by glucose oxidase method; type: tissue-based, Intestine; in short: as §1
Maltase-glucoamylase [8] = molecular target: T1, Maltase-glucoamylase; assay: Inhibition of human intestinal maltase using maltose as substrate incubated for 30 mins and immediately heated for 2 mins by glucose oxidase method; type: tissue-based, Intestine; in short: as §1
[9] = Inhibition of rat intestinal sucrase using sucrose as substrate incubated for 30 mins and immediately heated for 2 mins by glucose oxidase method; type: tissue-based, Intestine; in short: as §1

T1 sequence (O43451 whole entry): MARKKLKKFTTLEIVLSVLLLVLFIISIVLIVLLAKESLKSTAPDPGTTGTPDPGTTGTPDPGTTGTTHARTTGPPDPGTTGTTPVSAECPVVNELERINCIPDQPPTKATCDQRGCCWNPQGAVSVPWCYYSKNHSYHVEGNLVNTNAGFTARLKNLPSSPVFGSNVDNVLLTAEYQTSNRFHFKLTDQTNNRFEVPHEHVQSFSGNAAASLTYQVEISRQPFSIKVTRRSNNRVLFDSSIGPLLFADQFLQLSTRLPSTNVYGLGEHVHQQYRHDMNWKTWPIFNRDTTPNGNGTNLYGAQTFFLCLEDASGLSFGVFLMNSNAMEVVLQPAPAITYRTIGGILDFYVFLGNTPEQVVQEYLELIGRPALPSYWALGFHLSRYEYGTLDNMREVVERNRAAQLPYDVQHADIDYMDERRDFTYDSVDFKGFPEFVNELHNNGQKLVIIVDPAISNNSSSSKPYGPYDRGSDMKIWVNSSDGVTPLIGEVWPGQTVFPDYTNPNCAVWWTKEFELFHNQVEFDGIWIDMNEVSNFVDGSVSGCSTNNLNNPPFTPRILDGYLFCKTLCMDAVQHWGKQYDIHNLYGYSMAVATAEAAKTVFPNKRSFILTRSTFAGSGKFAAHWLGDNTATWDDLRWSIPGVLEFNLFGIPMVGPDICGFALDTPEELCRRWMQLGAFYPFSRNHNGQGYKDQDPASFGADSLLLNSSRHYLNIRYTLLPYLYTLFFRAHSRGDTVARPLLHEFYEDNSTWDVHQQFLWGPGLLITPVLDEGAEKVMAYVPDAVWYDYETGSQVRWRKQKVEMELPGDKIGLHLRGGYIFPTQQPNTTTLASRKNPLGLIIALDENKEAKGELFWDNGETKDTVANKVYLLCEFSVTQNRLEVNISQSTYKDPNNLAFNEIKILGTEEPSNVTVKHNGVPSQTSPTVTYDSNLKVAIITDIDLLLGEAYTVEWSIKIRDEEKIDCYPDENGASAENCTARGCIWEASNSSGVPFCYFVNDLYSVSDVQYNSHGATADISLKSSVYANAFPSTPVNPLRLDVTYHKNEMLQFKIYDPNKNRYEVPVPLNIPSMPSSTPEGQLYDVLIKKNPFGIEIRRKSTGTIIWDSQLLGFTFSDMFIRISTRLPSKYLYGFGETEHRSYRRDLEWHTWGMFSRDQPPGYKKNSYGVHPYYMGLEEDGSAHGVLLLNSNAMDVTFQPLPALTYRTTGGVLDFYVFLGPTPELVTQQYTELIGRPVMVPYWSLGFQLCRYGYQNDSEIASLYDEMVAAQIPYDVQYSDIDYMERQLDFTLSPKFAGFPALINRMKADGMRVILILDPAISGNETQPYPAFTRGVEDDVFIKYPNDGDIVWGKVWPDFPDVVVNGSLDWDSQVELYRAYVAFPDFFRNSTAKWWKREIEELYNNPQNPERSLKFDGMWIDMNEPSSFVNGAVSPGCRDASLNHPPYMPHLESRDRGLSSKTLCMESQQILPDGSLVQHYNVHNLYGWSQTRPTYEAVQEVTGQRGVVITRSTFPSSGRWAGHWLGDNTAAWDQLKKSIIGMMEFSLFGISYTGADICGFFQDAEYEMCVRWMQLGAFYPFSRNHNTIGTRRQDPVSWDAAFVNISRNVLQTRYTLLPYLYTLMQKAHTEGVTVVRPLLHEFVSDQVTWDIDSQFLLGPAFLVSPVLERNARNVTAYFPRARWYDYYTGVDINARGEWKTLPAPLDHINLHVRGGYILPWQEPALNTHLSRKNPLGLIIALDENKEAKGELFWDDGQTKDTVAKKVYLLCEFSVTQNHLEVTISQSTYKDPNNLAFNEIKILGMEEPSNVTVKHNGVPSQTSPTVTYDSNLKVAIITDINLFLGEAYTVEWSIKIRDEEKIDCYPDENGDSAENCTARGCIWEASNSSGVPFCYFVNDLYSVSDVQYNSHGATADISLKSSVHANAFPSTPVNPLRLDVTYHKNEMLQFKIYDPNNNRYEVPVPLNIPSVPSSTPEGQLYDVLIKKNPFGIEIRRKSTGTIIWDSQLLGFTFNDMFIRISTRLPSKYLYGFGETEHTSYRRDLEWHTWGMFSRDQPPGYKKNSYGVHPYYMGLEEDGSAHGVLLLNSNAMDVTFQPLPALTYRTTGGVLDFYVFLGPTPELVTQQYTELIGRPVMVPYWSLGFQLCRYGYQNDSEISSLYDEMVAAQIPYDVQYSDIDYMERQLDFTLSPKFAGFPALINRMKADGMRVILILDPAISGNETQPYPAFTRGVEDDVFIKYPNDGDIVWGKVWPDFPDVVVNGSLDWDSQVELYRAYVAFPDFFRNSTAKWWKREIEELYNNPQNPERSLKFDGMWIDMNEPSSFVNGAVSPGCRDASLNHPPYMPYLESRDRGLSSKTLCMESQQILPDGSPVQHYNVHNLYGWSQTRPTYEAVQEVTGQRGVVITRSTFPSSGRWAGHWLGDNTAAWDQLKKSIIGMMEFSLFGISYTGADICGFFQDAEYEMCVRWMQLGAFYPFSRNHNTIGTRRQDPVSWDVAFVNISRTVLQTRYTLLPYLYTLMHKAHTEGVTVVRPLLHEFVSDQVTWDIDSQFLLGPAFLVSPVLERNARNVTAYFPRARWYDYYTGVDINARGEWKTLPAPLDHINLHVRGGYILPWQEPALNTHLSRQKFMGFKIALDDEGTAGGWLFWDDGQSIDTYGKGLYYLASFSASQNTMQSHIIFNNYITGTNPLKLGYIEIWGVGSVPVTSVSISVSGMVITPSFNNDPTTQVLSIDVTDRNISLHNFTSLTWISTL

Row | SMILES | IC50 [1] | IC50 [2] | IC50 [3] | IC50 (Maltase-glucoamylase [4]) | Ki (Maltase-glucoamylase [5]) | IC50 [6] | IC50 [7] | IC50 (Maltase-glucoamylase [8]) | IC50 [9]
1 | CCCCCC[C@@H](O)[C@H](OS(=O)(=O)[O-])[C@H](O)C[S@+]1C[C@@H](O)[C@H](O)[C@H]1CO | 4.8 µM | 0.29 µM | 7.7 µM | 1.7 µM |  |  |  |  | 
2 | CCCCCCCCCCCCCC[S@+]1C[C@@H](O)[C@H](O)[C@H]1CO |  |  |  |  | 6 µM |  |  |  | 
3 | CCC[C@@H](O)[C@H](OS(=O)(=O)[O-])[C@H](O)C[S@+]1C[C@@H](O)[C@H](O)[C@H]1CO | 2.9 µM | 0.73 µM | 5.4 µM | 4.8 µM |  |  |  |  | 
4 | CCCCCCCC[C@@H](O)[C@H](O)[C@H](O)C[S@+]1C[C@@H](O)[C@H](O)[C@H]1CO | 0.4 µM | 0.38 µM | 2.5 µM | 2 µM |  |  |  |  | 
5 | CCC[C@@H](O)[C@H](O)[C@H](O)C[S@+]1C[C@@H](O)[C@H](O)[C@H]1CO | 0.49 µM | 1.4 µM | 4.8 µM | 5 µM |  |  |  |  | 
6 | CCCCCCCCCC[C@@H](O)[C@H](OS(=O)(=O)[O-])[C@H](O)C[S@+]1C[C@@H](O)[C@H](O)[C@H]1CO | 4.4 µM | 0.17 µM | 6.3 µM | 1.5 µM |  |  |  |  | 
7 | CCCCCCCC[C@@H](O)[C@H](OS(=O)(=O)[O-])[C@H](O)C[S@+]1C[C@@H](O)[C@H](O)[C@H]1CO | 5.4 µM | 0.15 µM | 7.2 µM | 1.2 µM |  |  |  |  | 
8 | CCCC[S+]1C[C@@H](O)[C@H](O)[C@H]1CO (single isomer, unassigned) |  |  |  |  | 32 µM |  |  |  | 
9 | C[C@H]1O[C@H](O[C@H]2[C@H](O)[C@@H](O)[C@@H](O[C@H]3[C@H](O)[C@@H](O)C(O)O[C@@H]3CO)O[C@@H]2CO)[C@H](O)[C@@H](O)[C@@H]1N[C@H]1C=C(CO)[C@@H](O)[C@H](O)[C@H]1O (stereo partly specified) [ACARBOSE] | 645 µM | 1.5 µM | 1.7 µM |  |  |  |  |  | 
10 | [O-][C@@H](CO)[C@H](O)C[S@+]1C[C@@H](O)[C@H](O)[C@H]1CO [NEOSALACINOL] |  |  |  |  |  | 8 µM | 0.3 µM | 9 µM | 1.3 µM
11 | O=S(=O)([O-])O[C@@H](CO)[C@H](O)C[S@+]1C[C@@H](O)[C@H](O)[C@H]1CO [SALACINOL] |  |  |  |  |  | 5.2 µM | 1.3 µM |  | 1.6 µM
